Reference: ChEMBL document CHEMBL4004830 (J Med Chem, 2017)
pKi: −log10 of the molar value. Activity calls are given as the source filed them. The rule behind the calls is not given here.

What was measured:
[1] = target: Dual specificity tyrosine-phosphorylation-regulated kinase 1B (Homo sapiens) (UniProt Q9Y463); experiment: Inhibition of DYRK1B (unknown origin) assessed as residual activity at 10 uM
[2] = target: Dual specificity tyrosine-phosphorylation-regulated kinase 1A (Rattus norvegicus) (UniProt Q63470); experiment: Inhibition of recombinant rat N-terminal GST-tagged DYRK1A (1 to 499 amino acid residues) expressed in Escherichia coli assessed as residual activity at 10 uM
[3] = target: Cyclin-dependent kinase 7/ cyclin H (Homo sapiens) (UniProt P51946+P50613); experiment: (§1) Inhibition of CDK7/cyclin H (unknown origin) in presence of [gamma-33P]-ATP […]; assay type: protein-complex assay
[4] = system: MDA-MB-453; experiment: Growth inhibition of human MDA-MB-453 cells after 72 hrs by MTT assay; assay type: functional; conditions: MDA-MB-453, 72 h
How it was run: (§2)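 72 h antiproliferation assay, resazurin read-out for MV4-11 and MTT read-out for MDA-MB-453; values from at least two replicates.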

[5] = system: MV4-11; experiment: Growth inhibition of human MV4-11 cells after 72 hrs by resazurin assay; assay type: functional; conditions: MV4-11, 72 h; how it was run: as §2
[6] = target: Homeodomain-interacting protein kinase 2 (Homo sapiens) (UniProt Q9H2X6); experiment: Inhibition of recombinant human N-terminal His6-tagged HIPK2 (165 to 564 amino acid residues) expressed in baculovirus infected Sf21 insect cells assessed as residual activity at 10 uM
[7] = target: Cyclin-dependent kinase 1/cyclin B1 (Homo sapiens) (UniProt P06493+P14635); experiment: (§3) Inhibition of CDK1/cyclin B (unknown origin) in presence of [gamma-33P]-ATP […]; assay type: protein-complex assay
[8] = target: MAP kinase-interacting serine/threonine-protein kinase 2 (Homo sapiens) (UniProt Q9HBH9); experiment: Inhibition of recombinant full-length human N-terminal His6-tagged Mnk2 expressed in baculovirus infected Sf21 insect cells assessed as residual activity at 10 uM; values are per cent of control
[9] = system: MV4-11; experiment: Cell cycle arrest in human MV4-11 cells assessed as accumulation at sub-G1 phase at 0.04 uM after 24 hrs by propidium iodide staining based flow cytometry (reference value: 1.99%); assay type: functional
[10] = target: Fibroblast growth factor receptor 1 (Homo sapiens) (UniProt P11362); experiment: Inhibition of recombinant human N-terminal GST-tagged FGFR1 (456 to 765 amino acid residues) expressed in baculovirus infected Sf21 insect cells assessed as residual activity at 10 uM; values are per cent of control
[11] = system: MV4-11; experiment: Cell cycle arrest in human MV4-11 cells assessed as accumulation at G1 phase at 0.04 uM after 24 hrs by propidium iodide staining based flow cytometry (reference value: 61.01%); assay type: functional
[12] = system: MV4-11; experiment: Cell cycle arrest in human MV4-11 cells assessed as accumulation at sub-G1 phase at 0.40 uM after 24 hrs by propidium iodide staining based flow cytometry (reference value: 1.99%); assay type: functional
[13] = system: MV4-11; experiment: Cell cycle arrest in human MV4-11 cells assessed as accumulation at G1 phase after 24 hrs by propidium iodide staining based flow cytometry; assay type: functional
[14] = system: MV4-11; experiment: Cell cycle arrest in human MV4-11 cells assessed as accumulation at S phase at 0.04 uM after 24 hrs by propidium iodide staining based flow cytometry (reference value: 19.07%); assay type: functional
[15] = target: Dual specificity tyrosine-phosphorylation-regulated kinase 1B (Homo sapiens) (UniProt Q9Y463); experiment: Inhibition of DYRK1B (unknown origin) assessed as residual activity at 10 uM; values are per cent of control
[16] = target: Death-associated protein kinase 1 (Homo sapiens) (UniProt P53355); experiment: Inhibition of recombinant human N-terminal GST-tagged DAPK1 (1 to 296 amino acid residues) expressed in baculovirus infected Sf21 cells assessed as residual activity at 10 uM; values are per cent of control
[17] = target: Dual specificity tyrosine-phosphorylation-regulated kinase 1A (Rattus norvegicus) (UniProt Q63470); experiment: Inhibition of recombinant rat N-terminal GST-tagged DYRK1A (1 to 499 amino acid residues) expressed in Escherichia coli assessed as residual activity at 10 uM; values are per cent of control
[18] = system: MV4-11; experiment: Cell cycle arrest in human MV4-11 cells assessed as accumulation at G1 phase at 0.40 uM after 24 hrs by propidium iodide staining based flow cytometry (reference value: 61.01%); assay type: functional
[19] = target: Homeodomain-interacting protein kinase 2 (Homo sapiens) (UniProt Q9H2X6); experiment: Inhibition of recombinant human N-terminal His6-tagged HIPK2 (165 to 564 amino acid residues) expressed in baculovirus infected Sf21 insect cells assessed as residual activity at 10 uM; values are per cent of control
[20] = system: MV4-11; experiment: Cell cycle arrest in human MV4-11 cells assessed as accumulation at sub-G1 phase at 0.20 uM after 24 hrs by propidium iodide staining based flow cytometry (reference value: 1.99%); assay type: functional
[21] = target: Receptor-type tyrosine-protein kinase FLT3 (Homo sapiens) (UniProt P36888); experiment: Inhibition of recombinant human N-terminal GST-tagged Flt3 (564 to end amino acid residues) expressed in baculovirus infected Sf21 insect cells assessed as residual activity at 10 uM; values are per cent of control
[22] = target: Cyclin-dependent kinase 7/ cyclin H (Homo sapiens, UniProt P50613); experiment: as §1; assay type: protein-complex assay; conditions: read-out: Ki(app)
[23] = target: CDK2/Cyclin A2 (Homo sapiens, UniProt P24941); experiment: Inhibition of CDK2/cyclin A (unknown origin) in presence of [gamma-33P]-ATP […]; assay type: protein-complex assay; conditions: read-out: Ki(app)
[24] = target: Cyclin-dependent kinase 1/cyclin B1 (Homo sapiens, UniProt P06493); experiment: as §3; assay type: protein-complex assay; conditions: read-out: Ki(app)
[25] = system: MV4-11; experiment: Cell cycle arrest in human MV4-11 cells assessed as accumulation at G2/M phase at 0.04 uM after 24 hrs by propidium iodide staining based flow cytometry (reference value: 17.94%); assay type: functional
[26] = target: Serine/threonine-protein kinase pim-1 (Homo sapiens) (UniProt P11309); experiment: Inhibition of recombinant full-length human N-terminal GST-tagged Pim-1 expressed in Escherichia coli assessed as residual activity at 10 uM; values are per cent of control
[27] = system: MV4-11; experiment: Cell cycle arrest in human MV4-11 cells assessed as accumulation at G2/M phase at 0.40 uM after 24 hrs by propidium iodide staining based flow cytometry (reference value: 17.94%); assay type: functional
[28] = system: MV4-11; experiment: Cell cycle arrest in human MV4-11 cells assessed as accumulation at S phase at 0.20 uM after 24 hrs by propidium iodide staining based flow cytometry (reference value: 19.07%); assay type: functional
[29] = target: Vascular endothelial growth factor receptor 3 (Homo sapiens) (UniProt P35916); experiment: Inhibition of recombinant human N-terminal GST-tagged Flt4 (800 to end amino acid residues) expressed in baculovirus infected Sf21 insect cells assessed as residual activity at 10 uM; values are per cent of control
[30] = system: MV4-11; experiment: Cell cycle arrest in human MV4-11 cells assessed as accumulation at G2/M phase at 0.20 uM after 24 hrs by propidium iodide staining based flow cytometry (reference value: 17.94%); assay type: functional
[31] = system: MV4-11; experiment: Cell cycle arrest in human MV4-11 cells assessed as accumulation at G1 phase at 0.20 uM after 24 hrs by propidium iodide staining based flow cytometry (reference value: 61.01%); assay type: functional
[32] = species on record: Homo sapiens; experiment: Inhibition of SGK (unknown origin) assessed as residual activity at 10 uM; values are per cent of control
[33] = system: MV4-11; experiment: Cell cycle arrest in human MV4-11 cells assessed as accumulation at S phase at 0.40 uM after 24 hrs by propidium iodide staining based flow cytometry (reference value: 19.07%); assay type: functional

Chain of Homeodomain-interacting protein kinase 2 (Homo sapiens) (Q9H2X6 whole entry, looked up, the tested form may be a part): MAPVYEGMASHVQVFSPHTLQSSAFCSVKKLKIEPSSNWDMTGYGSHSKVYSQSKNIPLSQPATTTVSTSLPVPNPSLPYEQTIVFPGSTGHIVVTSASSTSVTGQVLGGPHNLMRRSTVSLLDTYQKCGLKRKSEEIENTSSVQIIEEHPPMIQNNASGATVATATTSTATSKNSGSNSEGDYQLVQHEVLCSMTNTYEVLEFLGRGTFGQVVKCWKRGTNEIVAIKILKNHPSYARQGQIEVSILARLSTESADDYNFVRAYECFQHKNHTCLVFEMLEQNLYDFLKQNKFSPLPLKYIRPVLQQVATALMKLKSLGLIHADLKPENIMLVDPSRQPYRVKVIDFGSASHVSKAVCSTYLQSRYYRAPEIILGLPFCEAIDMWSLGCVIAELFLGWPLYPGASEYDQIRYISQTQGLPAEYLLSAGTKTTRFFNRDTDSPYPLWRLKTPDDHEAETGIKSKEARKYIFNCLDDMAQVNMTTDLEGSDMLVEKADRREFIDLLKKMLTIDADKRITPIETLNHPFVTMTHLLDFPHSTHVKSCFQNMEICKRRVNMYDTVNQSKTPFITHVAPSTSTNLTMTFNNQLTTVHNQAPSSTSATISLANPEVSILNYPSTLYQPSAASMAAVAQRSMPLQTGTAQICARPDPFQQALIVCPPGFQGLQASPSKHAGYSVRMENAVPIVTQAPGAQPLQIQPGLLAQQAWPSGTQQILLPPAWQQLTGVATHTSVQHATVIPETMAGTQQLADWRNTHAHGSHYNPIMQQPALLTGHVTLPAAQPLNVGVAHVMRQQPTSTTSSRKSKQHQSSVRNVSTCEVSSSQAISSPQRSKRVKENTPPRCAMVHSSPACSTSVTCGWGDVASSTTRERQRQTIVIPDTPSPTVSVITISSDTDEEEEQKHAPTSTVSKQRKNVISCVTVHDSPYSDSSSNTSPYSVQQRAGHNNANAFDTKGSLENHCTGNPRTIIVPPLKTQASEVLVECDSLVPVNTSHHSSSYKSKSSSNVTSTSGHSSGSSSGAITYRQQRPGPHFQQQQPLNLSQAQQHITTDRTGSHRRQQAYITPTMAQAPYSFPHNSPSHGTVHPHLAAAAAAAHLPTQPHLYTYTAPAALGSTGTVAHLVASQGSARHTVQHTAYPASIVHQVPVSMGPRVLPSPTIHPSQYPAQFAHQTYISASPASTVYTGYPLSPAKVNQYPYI
Chain of Dual specificity tyrosine-phosphorylation-regulated kinase 1B (Homo sapiens) (Q9Y463 whole entry, looked up, the tested form may be a part): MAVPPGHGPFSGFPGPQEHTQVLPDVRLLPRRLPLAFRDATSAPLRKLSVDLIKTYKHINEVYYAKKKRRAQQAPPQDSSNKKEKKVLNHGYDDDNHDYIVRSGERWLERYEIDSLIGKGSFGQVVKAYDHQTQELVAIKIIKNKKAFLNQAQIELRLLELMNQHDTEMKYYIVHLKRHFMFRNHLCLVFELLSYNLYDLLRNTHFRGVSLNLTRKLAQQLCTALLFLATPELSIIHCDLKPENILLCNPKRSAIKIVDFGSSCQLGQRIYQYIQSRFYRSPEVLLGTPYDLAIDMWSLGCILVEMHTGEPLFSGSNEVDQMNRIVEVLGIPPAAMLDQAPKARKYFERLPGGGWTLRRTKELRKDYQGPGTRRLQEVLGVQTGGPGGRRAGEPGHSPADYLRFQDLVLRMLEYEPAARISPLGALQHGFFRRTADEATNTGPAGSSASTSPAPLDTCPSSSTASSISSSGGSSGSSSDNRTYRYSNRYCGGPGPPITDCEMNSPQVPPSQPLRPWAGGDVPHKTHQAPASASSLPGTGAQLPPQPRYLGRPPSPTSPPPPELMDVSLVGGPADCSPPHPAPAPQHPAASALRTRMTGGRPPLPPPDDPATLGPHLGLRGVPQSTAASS
Chain of Death-associated protein kinase 1 (Homo sapiens) (P53355 whole entry, looked up, the tested form may be a part): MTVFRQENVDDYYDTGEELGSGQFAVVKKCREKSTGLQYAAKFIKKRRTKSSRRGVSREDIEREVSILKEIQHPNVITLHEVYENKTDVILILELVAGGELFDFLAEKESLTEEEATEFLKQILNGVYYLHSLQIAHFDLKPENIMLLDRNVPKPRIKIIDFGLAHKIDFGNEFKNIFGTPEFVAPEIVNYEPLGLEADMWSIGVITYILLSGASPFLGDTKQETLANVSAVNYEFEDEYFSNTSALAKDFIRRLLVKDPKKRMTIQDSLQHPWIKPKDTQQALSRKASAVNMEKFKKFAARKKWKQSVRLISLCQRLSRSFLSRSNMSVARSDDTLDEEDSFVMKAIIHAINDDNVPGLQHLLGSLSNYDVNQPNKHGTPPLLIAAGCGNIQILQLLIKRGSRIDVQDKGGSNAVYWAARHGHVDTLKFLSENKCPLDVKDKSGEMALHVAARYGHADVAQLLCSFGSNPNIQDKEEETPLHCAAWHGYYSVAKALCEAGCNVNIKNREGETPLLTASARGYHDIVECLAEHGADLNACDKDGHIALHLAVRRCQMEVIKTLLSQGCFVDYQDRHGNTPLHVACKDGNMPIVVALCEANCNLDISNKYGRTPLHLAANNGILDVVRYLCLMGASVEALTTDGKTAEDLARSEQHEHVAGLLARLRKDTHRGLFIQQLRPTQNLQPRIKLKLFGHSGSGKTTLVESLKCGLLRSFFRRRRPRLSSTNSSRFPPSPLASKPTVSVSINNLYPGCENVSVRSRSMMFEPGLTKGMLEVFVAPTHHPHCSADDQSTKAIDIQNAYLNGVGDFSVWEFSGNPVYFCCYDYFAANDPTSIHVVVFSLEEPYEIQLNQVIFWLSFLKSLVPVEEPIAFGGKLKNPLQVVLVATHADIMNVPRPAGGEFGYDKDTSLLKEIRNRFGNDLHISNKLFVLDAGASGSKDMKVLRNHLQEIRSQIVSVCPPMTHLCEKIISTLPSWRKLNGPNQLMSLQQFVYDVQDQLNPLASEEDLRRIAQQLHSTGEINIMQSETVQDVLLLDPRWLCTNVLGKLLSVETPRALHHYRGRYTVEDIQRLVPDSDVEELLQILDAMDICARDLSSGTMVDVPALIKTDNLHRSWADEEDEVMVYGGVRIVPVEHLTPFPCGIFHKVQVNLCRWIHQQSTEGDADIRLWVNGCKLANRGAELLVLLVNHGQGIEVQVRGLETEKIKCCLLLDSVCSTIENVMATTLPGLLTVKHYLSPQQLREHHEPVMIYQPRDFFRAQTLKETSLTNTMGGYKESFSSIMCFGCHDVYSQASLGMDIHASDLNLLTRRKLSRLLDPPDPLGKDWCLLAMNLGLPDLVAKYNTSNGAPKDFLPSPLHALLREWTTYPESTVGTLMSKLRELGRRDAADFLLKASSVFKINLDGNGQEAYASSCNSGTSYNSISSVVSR
Chain of Receptor-type tyrosine-protein kinase FLT3 (Homo sapiens) (P36888 whole entry): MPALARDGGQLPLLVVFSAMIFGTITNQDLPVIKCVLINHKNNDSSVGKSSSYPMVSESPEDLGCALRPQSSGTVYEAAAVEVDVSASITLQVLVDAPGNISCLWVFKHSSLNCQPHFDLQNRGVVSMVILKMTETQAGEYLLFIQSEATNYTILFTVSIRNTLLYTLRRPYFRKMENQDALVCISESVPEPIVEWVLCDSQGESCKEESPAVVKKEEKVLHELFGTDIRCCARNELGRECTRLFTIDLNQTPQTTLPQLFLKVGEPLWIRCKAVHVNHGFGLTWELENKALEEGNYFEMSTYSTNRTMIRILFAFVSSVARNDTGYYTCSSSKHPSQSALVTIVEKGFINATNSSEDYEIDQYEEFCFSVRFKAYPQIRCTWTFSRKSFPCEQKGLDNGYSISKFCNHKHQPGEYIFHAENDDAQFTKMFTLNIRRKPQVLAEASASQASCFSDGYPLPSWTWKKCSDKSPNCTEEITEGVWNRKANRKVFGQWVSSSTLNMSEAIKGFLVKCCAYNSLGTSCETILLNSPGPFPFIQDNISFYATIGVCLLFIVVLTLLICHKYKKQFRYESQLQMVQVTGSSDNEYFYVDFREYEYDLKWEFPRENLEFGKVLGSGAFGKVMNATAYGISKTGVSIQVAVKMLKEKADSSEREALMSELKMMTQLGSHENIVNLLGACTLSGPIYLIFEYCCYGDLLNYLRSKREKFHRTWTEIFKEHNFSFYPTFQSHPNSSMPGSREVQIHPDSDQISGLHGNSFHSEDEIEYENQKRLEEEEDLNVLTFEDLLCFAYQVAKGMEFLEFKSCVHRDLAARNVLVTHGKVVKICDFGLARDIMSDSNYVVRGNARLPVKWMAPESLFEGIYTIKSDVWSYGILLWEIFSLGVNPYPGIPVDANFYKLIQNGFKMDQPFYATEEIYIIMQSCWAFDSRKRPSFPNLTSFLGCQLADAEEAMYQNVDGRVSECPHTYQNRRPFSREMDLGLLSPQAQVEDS
Chain of Fibroblast growth factor receptor 1 (Homo sapiens) (P11362 22-822 limits assumed): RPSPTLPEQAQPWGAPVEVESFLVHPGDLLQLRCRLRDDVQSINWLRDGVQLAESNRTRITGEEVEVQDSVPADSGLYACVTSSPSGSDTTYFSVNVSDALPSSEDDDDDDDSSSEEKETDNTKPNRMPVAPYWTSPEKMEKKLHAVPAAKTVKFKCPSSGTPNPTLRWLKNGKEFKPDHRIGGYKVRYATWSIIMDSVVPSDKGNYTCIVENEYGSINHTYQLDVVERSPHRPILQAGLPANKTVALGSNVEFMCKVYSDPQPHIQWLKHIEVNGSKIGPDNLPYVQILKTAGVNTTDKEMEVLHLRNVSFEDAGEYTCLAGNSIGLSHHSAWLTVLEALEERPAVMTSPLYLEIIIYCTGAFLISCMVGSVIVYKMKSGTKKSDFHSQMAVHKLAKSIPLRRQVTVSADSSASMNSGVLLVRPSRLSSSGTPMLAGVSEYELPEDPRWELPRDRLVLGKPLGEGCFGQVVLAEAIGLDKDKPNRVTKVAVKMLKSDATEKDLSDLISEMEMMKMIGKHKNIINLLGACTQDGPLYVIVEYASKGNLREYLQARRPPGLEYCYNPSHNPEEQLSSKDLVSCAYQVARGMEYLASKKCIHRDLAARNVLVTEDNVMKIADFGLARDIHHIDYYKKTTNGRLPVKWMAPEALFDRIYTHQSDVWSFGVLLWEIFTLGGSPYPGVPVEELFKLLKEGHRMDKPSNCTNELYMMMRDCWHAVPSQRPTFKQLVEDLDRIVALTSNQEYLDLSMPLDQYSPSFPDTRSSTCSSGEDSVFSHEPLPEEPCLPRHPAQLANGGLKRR

## Cc1nc(NC2CCCC2)sc1-c1nc(Nc2ccc(N3CCC(N(C)C)CC3)cn2)ncc1F
[1]
  inhibition: Active
[2]
  inhibition: Active
[3]
  Ki(app): inactive
[4]
  GI50: 356 nM
[5]
  GI50: 454 nM
[6]
  inhibition: Active
[7]
  Ki(app): inactive

## Cc1nc(NC2CCCC2)sc1-c1ccnc(Nc2ccc(N3CCNCC3)cn2)n1
[8]
  residual activity: < 10%
[9]
  Activity: 6.3%
[10]
  residual activity: < 10%
[11]
  Activity: 64.05%
[12]
  Activity: 4.01%
[13]
  Activity: Dose-dependent effect
[14]
  Activity: 17.01%
[15]
  residual activity: < 10%
[16]
  residual activity: < 10%
[17]
  residual activity: < 10%
[18]
  Activity: 85 - 85.24%
[19]
  residual activity: < 10%
[20]
  Activity: 4.23%
[21]
  residual activity: < 10%
[22]
  pKi: 5.96
[4]
  GI50: 70 nM
[5]
  GI50: 23 nM
[23]
  pKi: < 5.30
[24]
  pKi: < 5.30
[25]
  Activity: 12.73%
[26]
  residual activity: < 10%
[27]
  Activity: 4.7%
[28]
  Activity: 13.52%
[29]
  residual activity: < 10%
[30]
  Activity: 9.96%
[31]
  Activity: 72.09%
[32]
  residual activity: < 10%
[33]
  Activity: 5.9%
